Measurements: ChEMBL document CHEMBL1681759, “Synthesis and biological evaluation of benzimidazole-5-carbohydrazide derivatives as antimalarial, cytotoxic and antitubercular agents” (Bioorg Med Chem, 2011)
In brackets after ≈: the same amount, converted by molar mass.

Assays:
[1] = Inhibition of beta-hematin formation assessed as inhibition of […] polymerization at […] after 48 hrs; assay type: functional
Method in brief: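 Hemin chloride (50 µL, 4 mM in DMSO) was mixed in triplicate with compound in DMSO; water or DMSO served as controls. Reaction was started with acetate buffer (0.2 M, pH 4.4) and run 37 °C for 48 h. The pellet was DMSO-washed twice, dissolved in 0.2 N NaOH, diluted 1:2 in 0.1 N NaOH, and read at 405 nm as % inhibition of FP polymerization.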

Plasmodium berghei [2] = assay: Antimalarial activity against chloroquine-susceptible Plasmodium berghei ANKA infected in Balb-C mouse; assay type: functional, organism-based
Method in brief: (§1)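 Balb-C mice (18–23 g, n = 6) were infected iv in the caudal vein with 10⁶ P. berghei ANKA-infected RBCs. Dosing started 2 h post-infection: 20 mg/kg ip once daily for 4 days, DMSO stock diluted in Saline-Tween 20 (2%). Chloroquine 25 mg/kg served as positive control; untreated mice were controls. Parasitemia was read on day 4 from Giemsa smears, and survival days were recorded.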

[3] = Cytotoxicity against african green monkey Vero cells assessed as growth inhibition after 48 hrs by sulforhodamine B assay; assay type: cell-based; conditions: chlorocebus sabaeus
Method in brief: (§2)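 Cells were exposed to serial compound dilutions in 96-well plates for 48 h at 37 °C alongside solvent controls. Growth was read colorimetrically by sulforhodamine B. GI50 is the concentration giving a 50% reduction in absorbance versus solvent-treated controls, derived by linear regression.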

Plasmodium berghei [4] = assay: Antimalarial activity against chloroquine-susceptible Plasmodium berghei ANKA assessed as inhibition of trophozoite extract-mediated mouse hemoglobin hydrolysis at 10 mM after 18 hrs by SDS-PAGE; assay type: functional
Method in brief: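 Trophozoite extract came from P. berghei-infected mouse blood at 30–50% parasitemia: RBCs percoll-purified (80–70%), saponin-lysed, then freeze–thawed three times. Substrate was native haemoglobin from uninfected mouse erythrocytes lysed in water. The mix held GSH and acetate buffer (0.2 M, pH 5.4). Compound was added in DMSO and incubated 37 °C, 18 h. Reactions were stopped with reduced sample buffer.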

HT-29 = assay: Cytotoxicity against human HT-29 cells assessed as growth inhibition after 48 hrs by sulforhodamine B assay; assay type: functional; conditions: HT-29, 48 h; method in brief: as §2
[5] = Cytotoxicity against mouse 3T3 cells assessed as growth inhibition after 48 hrs by sulforhodamine B assay; assay type: cell-based; conditions: NIH3T3 cells; method in brief: as §2
[6] = tested on: Mycobacterium tuberculosis; assay: Antimycobacterial activity against Mycobacterium tuberculosis H37Rv after 5 days by tetrazolium microplate assay; assay type: functional; conditions: 120 h
Method in brief: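 Tetrazolium microplate assay run in 7H9GC broth. DMSO stocks (4 mg/mL) were diluted to final 0.4–25 µg/mL. Isoniazid (0.125–32 µg/mL) and rifampin (0.063–16 µg/mL) were positive controls; inoculum-only and DMSO controls were included. Plates were incubated 5 days at 37 °C, then an MTT-Tween 80 mix was added and incubation continued 24 h at 37 °C. Run in triplicate. MIC = lowest concentration preventing the yellow-to-purple colour change.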

DU-145 = assay: Cytotoxicity against human DU145 cells assessed as growth inhibition after 48 hrs by sulforhodamine B assay; assay type: functional; conditions: DU-145, 48 h; method in brief: as §2
M14 = assay: Cytotoxicity against human M14 cells assessed as growth inhibition after 48 hrs by sulforhodamine B assay; assay type: functional; conditions: M14, 48 h; method in brief: as §2
NCI-H460 = assay: Cytotoxicity against human H460 cells assessed as growth inhibition after 48 hrs by sulforhodamine B assay; assay type: functional; conditions: NCI-H460, 48 h; method in brief: as §2
Plasmodium berghei [7] = assay: Antimalarial activity against chloroquine-susceptible Plasmodium berghei ANKA infected in Balb-C mouse assessed as inhibition parasitemia at 20 mg/kg, ip qd for 4 days […]; assay type: functional; conditions: 96 h, route intraperitoneal; method in brief: as §1
K562 = assay: Cytotoxicity against human K562 cells assessed as growth inhibition after 48 hrs by sulforhodamine B assay; assay type: functional; conditions: K562, 48 h; method in brief: as §2
Plasmodium berghei [8] = assay: Antimalarial activity against chloroquine-susceptible Plasmodium berghei ANKA infected in Balb-C mouse assessed as mouse survival days at 20 mg/kg, ip qd for 4 days […] relative to untreated control; assay type: functional; conditions: route intraperitoneal
MCF7 = assay: Cytotoxicity against human MCF7 cells assessed as growth inhibition after 48 hrs by sulforhodamine B assay; assay type: functional; conditions: MCF7, 48 h; method in brief: as §2

Compound | inhibition [1] [%] | IC50 (Plasmodium berghei [2]) [µM] | GI50 at 48 h [3] [µg/mL] | inhibition at 10000 µM (Plasmodium berghei [4]) [%] | GI50 (HT-29) [µg/mL] | GI50 at 48 h [5] [µg/mL] | MIC [6] [µg/mL] | GI50 (DU-145) [µg/mL] | GI50 (M14) [µg/mL] | GI50 (NCI-H460) [µg/mL] | inhibition in vivo at 20 mg/kg (Plasmodium berghei [7]) [%] | GI50 (K562) [µg/mL] | Survival (Plasmodium berghei [8]) [days] | GI50 (MCF7) [µg/mL]
O=C(NNC(=O)c1cc2ccccc2cc1O)c1ccc2[nH]c(-c3ccc([N+](=O)[O-])s3)nc2c1 | 75.8 | 11.1 | 31.2 (≈ 66 µM) | 14.1 | 62.5 (≈ 132 µM) | 31.2 (≈ 66 µM) | > 25 | 62.5 (≈ 132 µM) | 62.5 (≈ 132 µM) | 62.5 (≈ 132 µM) | 1.8 | 31.2 (≈ 66 µM) | 18.8 | 62.5 (≈ 132 µM)
CC(C)CC(=O)N[C@H](C(=O)N[C@H](C(=O)N[C@@H](CC(C)C)[C@@H](O)CC(=O)N[C@@H](C)C(=O)N[C@@H](CC(C)C)[C@@H](O)CC(=O)O)C(C)C)C(C)C [PEPSTATIN] |  |  |  | 95.5 |  |  |  |  |  |  |  |  |  | 
O=C(NNC(=O)c1cc2ccccc2cc1O)c1ccc2[nH]c(-c3ccc([N+](=O)[O-])o3)nc2c1 | 31.7 |  |  | 12.9 |  |  |  |  |  |  |  |  |  | 
COc1cc(C(=O)NNC(=O)c2ccc3[nH]c(-c4ccc([N+](=O)[O-])o4)nc3c2)cc(OC)c1OC | 69.4 | 14.4 | 31.2 (≈ 64.9 µM) | 0 | 31.2 (≈ 64.9 µM) | 31.2 (≈ 64.9 µM) | > 25 | 15.6 (≈ 32.5 µM) | 15.6 (≈ 32.5 µM) | 31.2 (≈ 64.9 µM) | 9.4 | 31.2 (≈ 64.9 µM) | 12.2 | 31.2 (≈ 64.9 µM)
COc1cc(C(=O)NNC(=O)c2ccc3[nH]c(-c4ccc([N+](=O)[O-])s4)nc3c2)cc(OC)c1OC | 92.4 | 9.56 | 31.2 (≈ 62.8 µM) |  | 62.5 (≈ 126 µM) | 31.2 (≈ 62.8 µM) | > 25 | 62.5 (≈ 126 µM) | 62.5 (≈ 126 µM) | 62.5 (≈ 126 µM) | 9.36 | 31.2 (≈ 62.8 µM) | 10 | 31.2 (≈ 62.8 µM)
COc1ccc(C(=O)NNC(=O)c2ccc3[nH]c(-c4ccc([N+](=O)[O-])o4)nc3c2)cc1OC | 94.8 | 8.71 | 62.5 (≈ 138 µM) | 34.5 | 15.6 (≈ 34.6 µM) | 31.2 (≈ 69.2 µM) | > 25 | 15.6 (≈ 34.6 µM) | 15.6 (≈ 34.6 µM) | 15.6 (≈ 34.6 µM) | 4.8 | 15.6 (≈ 34.6 µM) | 12.2 | 31.2 (≈ 69.2 µM)
O=C(NNC(=O)c1ccc2[nH]c(-c3ccc([N+](=O)[O-])o3)nc2c1)c1ccc(Cl)cc1 | 59.6 | 23.4 |  | 33.8 |  |  |  |  |  |  | 27.4 |  | 9.8 | 
O=C(NNC(=O)c1ccc2[nH]c(-c3ccc([N+](=O)[O-])s3)nc2c1)c1ccc(Cl)cc1 | 25.5 |  |  | 12.7 |  |  |  |  |  |  | 13.5 |  | 10.8 | 
CCN(CC)CCCC(C)Nc1ccnc2cc(Cl)ccc12 (configuration not stated) [CHLOROQUINE] | 94.2 |  |  | 24.1 |  |  |  |  |  |  | 1.3 |  | >30 | 
CC(=O)N[C@@H](CC(C)C)C(=O)N[C@@H](CC(C)C)C(=O)N[C@H](C=O)CCCNC(=N)N [LEUPEPTIN] |  |  |  | 91.6 |  |  |  |  |  |  |  |  |  | 
O=C(NNC(=O)c1ccc2[nH]c(-c3ccc([N+](=O)[O-])o3)nc2c1)c1cccc(Cl)c1 | 73.4 | 10.3 |  | 39 |  |  |  |  |  |  | 3.38 |  | 12.4 | 
O=CNNC(=O)c1ccc2[nH]c(-c3ccc([N+](=O)[O-])s3)nc2c1 | 87.4 | 9.88 |  | 36.2 |  |  |  |  |  |  | 18.7 |  | 10.04 | 
COc1ccc(C(=O)NNC(=O)c2ccc3[nH]c(-c4ccc([N+](=O)[O-])s4)nc3c2)cc1OC | 70.8 | 21.4 |  | 38.2 |  |  |  |  |  |  | 16.1 |  | 13.8 | 
O=C(NNC(=O)c1ccc2[nH]c(-c3ccc([N+](=O)[O-])s3)nc2c1)c1cccc(Oc2ccccc2)c1 | 76.5 | 19.1 |  | 0 |  |  |  |  |  |  | 7.28 |  | 11 | 
O=C(NNC(=O)c1ccc2[nH]c(-c3ccc([N+](=O)[O-])o3)nc2c1)c1cccc(Oc2ccccc2)c1 | 84.6 | 14.1 | > 7.8 |  | > 7.8 | > 7.8 | > 25 | > 7.8 | > 7.8 | > 7.8 | 12.9 | > 7.8 | 10.6 | > 7.8
O=C(NNC(=O)c1ccc2[nH]c(-c3ccc([N+](=O)[O-])s3)nc2c1)c1ccccc1 | 86.2 | 10.8 |  | 39.2 |  |  |  |  |  |  | 10.1 |  | 12 | 
O=C(O)c1ccc2[nH]c(-c3ccc([N+](=O)[O-])s3)nc2c1 | 57.6 | 21.1 |  | 0 |  |  |  |  |  |  | 11.5 |  | 12.2 | 
NNC(=O)c1ccncc1 [ISONIAZID] |  |  |  |  |  |  | 0.125 (≈ 0.911 µM) |  |  |  |  |  |  | 
O=C(NNC(=O)c1ccc2[nH]c(-c3ccc([N+](=O)[O-])s3)nc2c1)c1cccc(Cl)c1 | 78.6 | 16 |  | 44.9 |  |  |  |  |  |  | 27.2 |  | 7.4 | 
CO[C@H]1/C=C/O[C@@]2(C)Oc3c(C)c(O)c4c(O)c(c(/C=N/N5CCN(C)CC5)c(O)c4c3C2=O)NC(=O)/C(C)=C\C=C\[C@H](C)[C@H](O)[C@@H](C)[C@@H](O)[C@@H](C)[C@H](OC(C)=O)[C@@H]1C [RIFAMPIN] |  |  |  |  |  |  | 0.063 (≈ 0.0766 µM) |  |  |  |  |  |  | 
